# dFosB activator: activators of delta FosB homodimer, primary screen, biochemical, fluorescence polarization, TAMRA-CDK5 oligo, single point | activation, % at 25 µM | AID 493131, 2011 | 340,000 tested, 0.99% active | purified delta FosB; percent of positive-control signal above neutral wells;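 active means mean activation above about 17%, with every replicate also reaching it, limit read from the data, passing the limit was not always enough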
# Target sequence (P13346 whole entry, looked up): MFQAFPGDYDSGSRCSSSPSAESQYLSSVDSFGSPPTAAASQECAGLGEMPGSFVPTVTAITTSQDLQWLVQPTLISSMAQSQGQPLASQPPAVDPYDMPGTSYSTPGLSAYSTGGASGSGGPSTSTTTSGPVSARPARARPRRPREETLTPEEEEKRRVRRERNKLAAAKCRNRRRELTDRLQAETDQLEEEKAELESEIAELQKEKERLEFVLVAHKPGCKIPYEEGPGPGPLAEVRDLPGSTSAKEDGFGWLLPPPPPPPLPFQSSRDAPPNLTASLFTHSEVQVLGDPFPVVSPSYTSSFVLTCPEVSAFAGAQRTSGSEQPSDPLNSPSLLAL
# GSIS activator: GLuc luminescence reporter in INS-1E cells, primary screen for activators of glucose-dependent secretion of insulin. INS-1E GLuc reporter insulin secretion, 2-3 h. 370,000 tested, 0.61% active. activation, % at 16.6 µM;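 active means lowest replicate activation of at least 40%, so every replicate reaches that level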;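 further: 0% = median of neutral control wells and 100% = median of IBMX positive control wells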
# Rtt109 Vps75: inhibitors of C. albicans Rtt109/Vps75 HAT, primary screen, biochemical, ThioGlo CoA-SH fluorescence, plate reader; purified Rtt109/Vps75, 4 h; inhibition, % at 34.9 µM; 330,000 tested, 0.16% active; AID 540336, 2011;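 active means inhibition of at least 50% in every replicate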
# Target sequence (Q5AAJ8 whole entry, looked up): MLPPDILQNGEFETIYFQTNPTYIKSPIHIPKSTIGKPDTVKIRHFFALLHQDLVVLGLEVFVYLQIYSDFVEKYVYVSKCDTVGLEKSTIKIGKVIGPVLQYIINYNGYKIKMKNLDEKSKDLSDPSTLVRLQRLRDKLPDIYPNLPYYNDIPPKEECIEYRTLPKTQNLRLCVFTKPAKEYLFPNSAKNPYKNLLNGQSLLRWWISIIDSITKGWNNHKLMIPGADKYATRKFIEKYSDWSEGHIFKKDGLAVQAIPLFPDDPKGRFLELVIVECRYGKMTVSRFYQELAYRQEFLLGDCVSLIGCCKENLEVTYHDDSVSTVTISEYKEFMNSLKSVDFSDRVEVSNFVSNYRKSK
# Cneo AK release: Cryptococcus neoformans cell lysis inducers, primary screen, AK release luminescence, single concentration; 360,000 tested, 0.2% active; lysis activity, % at 15 µM; C. neoformans lysis, adenylate kinase release luminescence, 4 h; normalised: neutral wells 0, clomiphene wells 100; AID 651654, 2012;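 active means mean lysis activity across replicates of at least 80%, whatever share of replicates individually reach that level; inactive means mean lysis activity below 80%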
#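 Material: C. neoformans cells; Schedule: 4 h static compound exposure, 37 °C, read 1 h post-reagent; Measured by: adenylate kinase release luminescence; Read-out: signal increase indicating cell lysis; Controls: Clomiphene as positive lysis control.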
# Env fusion inh: inhibitors of HIV-1 Env-driven cell-cell fusion, primary screen, HeLa-JRFL effector, CEM21 target cells, luciferase; inhibition, % at 12.3 µM; 360,000 tested, 1.1% active; AID 651610, 2012;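 active means mean replicate inhibition score of at least 50 and every replicate individually at or above 50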;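 further: 0% = plate neutral controls and 100% = maraviroc near 300 nM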
# miR-122 sensor: miR-122 Renilla sensor signal increase in Huh7, primary screen, miR-122 inhibitor project, cell-based, single point, plate reader | Huh7 miR-122 Renilla luciferase sensor, 48 h; neutral wells = 0, positive control = 100 | activation (reporter increase), % at 12.5 µM | 340,000 tested, 0.3% active;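 active means mean replicate activation score at least 90 and every replicate individually at or above 90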;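 further: higher luciferase means less miR-122 activity so hits act as miR-122 inhibitors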
# The depositor's hits bear a star; / = no result given; ! = a repeat was not active; [ ] = dose if it differs, or a comment. An excerpt weighted towards active compounds, which were near 2.4% of everything screened.
SMILES,dFosB activator,GSIS activator,Rtt109 Vps75,Cneo AK release,Env fusion inh,miR-122 sensor
COc1ccc(/C=C2/S/C(=N/S(=O)(=O)Cc3ccccc3)NC2=O)cc1OC,-1.4,78.8*,19.2,/,-13.5,54.2
CC(=O)N[C@@H]1CC[C@@H](CCNC(=O)C2CCC2)O[C@H]1CO,/,-1.6,/,-0.6,-13.6[16.7 µM],/
C[C@H]1CN([C@@H](C)CO)C(=O)c2cccc(NS(=O)(=O)c3cccs3)c2O[C@@H]1CN(C)Cc1ccc(C(F)(F)F)cc1,/,-10.2,/,-4.9,8.0[16.7 µM],118.9*[16.7 µM]
O=C1O[C@@H](c2ccccc2)[C@@H](c2ccccc2)N2[C@@H](c3ccccc3OCCO)[C@]3(C(=O)Nc4ccc(C#CCCO)cc43)[C@@H](C(=O)N3CCCCCCC3)[C@H]12,/,/,/,-1.9,-16.8[16.7 µM],/
COc1cccc(C(=O)Nc2ccc3c(c2)C(=O)N(C)[C@H]2CC[C@H](CC(=O)NCC4CC4)O[C@H]2CO3)c1,/,-3.4,/,-2.1,9.4[16.7 µM],6.1[16.7 µM]
N#Cc1ccc(-c2ccc3c(c2)[C@H]2[C@H](CCN2C(=O)Cc2ccccc2)[C@@H](CO)N3)cc1,/,-19.1,/,94.8*,/,22.5[16.7 µM]
O=C(NCc1ccccc1)C1C(=O)Nc2ccccc2C(=O)N1C1CCCC1 (stereo not given),/,10.9,/,/,39.3,/
COc1ccccc1CNS(=O)(=O)c1cc(-c2cc(C)no2)ccc1C(C)C,4.4,46.5*,-1.7,2.6,-5.5,106.9*
CCCNC(=O)C[C@@H]1C[C@@H]2c3cc(NS(C)(=O)=O)ccc3O[C@@H]2[C@@H](CO)O1,/,5.4,/,19.9,/,-2.3[16.7 µM]
COc1ccc(-c2csc(N(CC3CCCO3)C(=O)c3ccccc3)n2)cc1 (stereo not given),-9.8,-5.8,-1.8,/,22.7,/
CO[C@H]1CN(C)C(=O)c2ccc(NC(=O)C3CC3)cc2OC[C@H](C)N(C)C[C@H]1C,/,11.3,/,-2.5,/,/
CO[C@H]1CN(C)C(=O)c2ccc(NC(=O)Nc3cc(F)ccc3F)cc2OC[C@@H](C)N(C(=O)c2cnccn2)C[C@@H]1C,/,3.2,/,-2.9,-10.9[16.7 µM],/
Cc1ccc(S(=O)(=O)Nc2ccccc2C(=O)Nc2nc(-c3ccc(F)cc3)cs2)cc1,-5.8,-10.8,-1.2,-0.5,56.0*,-0.5
COC(=O)C[C@H]1CC[C@H]2[C@H](COc3ccc(NC(=O)c4cccc(F)c4)cc3C(=O)N2C)O1,/,-0.3,/,0.8,-3.9[16.7 µM],17.8[16.7 µM]
COC(=O)C(CC(C)C)Oc1ccc2c(C)cc(=O)oc2c1 (stereo not given),-5.5,/,/,20.0,-6.9,152.2*
C=CCOC(=O)C1=C(C)NC(SCC(=O)Nc2ccc(C)c(Cl)c2)=C(C#N)C1c1ccco1 (stereo not given),2.4,/,2.8,4.3,55.4*,4.0
C[C@@H]1CN([C@@H](C)CO)C(=O)Cc2cc(NC(=O)Nc3ccc4c(c3)OCO4)ccc2O[C@H]1CN(C)C(=O)Nc1ccccc1,/,4.9,/,-3.9,7.6[16.7 µM],-5.0[16.7 µM]
C/C=C/c1ccc([C@@H]2[C@@H](CO)N(C(=O)C3CCC3)C23CN(S(=O)(=O)CC)C3)cc1,/,-7.5,/,/,18.8[16.7 µM],/
Fc1cccc(-c2ccc(C3[C@@H]4CN(Cc5ccccc5F)C[C@H]3N4)cc2)c1 (stereo not given in full),/,804.5*!,/,/,/,/
O=C(C[C@H]1C[C@H]2c3cc(NC(=O)NC4CCCCC4)ccc3O[C@H]2[C@H](CO)O1)NC1CCCC1,/,14.6,/,/,/,/
CCCCC(=O)N(C)c1c(CC)nc2c(OCc3ccc(C(F)(F)F)cc3)cccn12,/,52.8*,/,9.5,-12.7,-4.1
CCCC#Cc1ccc([C@@H]2[C@H](CO)N3C(=O)CN(S(=O)(=O)Cc4ccccc4)C[C@@H]23)cc1,/,-7.9,/,/,/,/
CO[C@H]1CN(C)C(=O)c2ccc(NS(=O)(=O)CC(F)(F)F)cc2OC[C@H](C)N(C(=O)c2ccc3c(c2)OCO3)C[C@@H]1C,/,5.4,/,40.0,-2.2[16.7 µM],/
CCCC#Cc1ccc2c(c1)O[C@H](CN(C)CCC)[C@H](C)CN([C@@H](C)CO)S2(=O)=O,/,1.4,/,102.6*,-35.8[16.7 µM],7.3[16.7 µM]
O=C(N(c1ccccn1)c1ccccn1)C12CC3CC(CC(Cl)(C3)C1)C2,-1.3,12.9,-2.2,-1.3,72.8*,-2.5
SMILES,dFosB activator,GSIS activator,Rtt109 Vps75,Cneo AK release,Env fusion inh,miR-122 sensor
O=C(Nc1ccc(N2CCCC2)c(Cl)c1)c1ccc(Br)o1,42.6*,18.4,2.4,-5.2,/,8.3
COc1ccc(CN(C)C[C@@H]2Oc3ccc(NC(=O)CCC(F)(F)F)cc3CC(=O)N([C@H](C)CO)C[C@H]2C)cc1,/,1.4,/,2.2,-17.1[16.7 µM],0.7[16.7 µM]
O=C(O)c1ccc(N/N=C/c2ccc3c(c2)OCO3)cc1,7.0,-4.3,2.3,/,70.1*,4.3
C[C@H]1CN(C)C(=O)c2cccc(N)c2O[C@H]1CN(C)S(C)(=O)=O,/,-18.0,/,/,/,/
COc1ccc2c3c([nH]c2c1)[C@H](CO)N(Cc1ccccn1)CC31CN(C(=O)c2ccccn2)C1,/,2.9,/,/,/,/
CNC(=O)C[C@@H]1CC[C@@H]2[C@H](COc3ccc(NC(=O)c4cc(C)on4)cc3C(=O)N2C)O1,/,-0.5,/,95.8*,18.5[16.7 µM],33.3[16.7 µM]
CC(=O)N(/N=C/c1cccc(C)c1)c1nc(-c2ccc(Br)cc2)cs1,0.4,110.2*,-6.6,-0.5,-136.2,4.3
CC(=O)Nc1ccc(S(=O)(=O)Nc2ccc3c(c2)n(C)c(=O)n3C)c(C)c1,-3.0,97.8*,-7.6,0.5,-36.1,155.7*
C[C@H]1CN([C@@H](C)CO)C(=O)Cc2cc(NC(=O)Nc3cccc4ccccc34)ccc2O[C@@H]1CN(C)S(=O)(=O)c1cccs1,/,14.0,/,-2.5,14.8[16.7 µM],-4.6[16.7 µM]
CCC(NS(=O)(=O)c1c(C)[nH]c(=O)[nH]c1=O)C12CC3CC(CC(C3)C1)C2 (stereo not given),-11.7,2.9,-10.3,-0.5,80.1*,-8.6
CCN(CC)C(=O)CNC(=O)c1nn(-c2ccc(OC)c(Cl)c2)c(=O)c2ccccc12,-24.9,-11.6,-2.0,8.8,-1.0,-9.1
COc1cc2c(O)c3c(c(-c4ccc5c(c4)OCO5)c2cc1OC)C(=O)OC3,-7.8,/,7.0,-1.0,63.2*,/
CN1[C@@H]2Cn3c(ccc(-c4ccccc4)c3=O)[C@H]1[C@@H](C(=O)NCC1CCCCC1)[C@@H]2CO,/,-0.3,/,-4.2,9.1[16.7 µM],/
CCCCN(C/C=C/c1ccccc1OC)Cc1ccccc1,-4.2,-14.8,64.1*,0.0,20.6,6.7
COc1ccccc1NS(=O)(=O)c1ccc2[nH]c(=O)[nH]c2c1,-2.6,14.8,-1.0,-1.2,1.1,-1.3

# Source: PubChem BioAssay (Broad Institute)
